Measurements from ChEMBL document CHEMBL4190282, “The Conjugated Double Bond of Coniferyl Aldehyde Is Essential for Heat Shock Factor 1 Mediated Cytotoprotection” (J Nat Prod, 2017).
Active and inactive are the calls of the source. No cut-off for these calls is given here.

Key:
NCI-H460 = assay: Upregulation of HSF1 protein level in human NCI-H460 cells at 10 to 30 uM after 12 hrs by Western blot analysis; type: functional, cell-based
In short: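 NCI-H460 cells treated 12 h at 10 or 30 μM; HSF1, HSP27 and HSP70 detected by Western blot.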

Mus musculus [1] = assay: Toxicity in ICR mouse at 10 mg/kg, ip measured within 30 days; type: organism-based; conditions: in vivo, 720 h
In short: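 Normal ICR mice given 10 mg/kg ip (DMSO stock diluted in modified PBS); observed for signs of toxicity over 30 days.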

[2] = target: T1, Heat shock factor protein 1 (Mus musculus) (UniProt P38532); assay: Activation of HSF1 in MEF assessed as protection against IR-induced PARP cleavage at 3 uM pretreated for 1 hr followed by 10 Gy irradiation measured after 48 hrs by immunoblotting analysis; type: cell-based
T1 sequence (whole entry): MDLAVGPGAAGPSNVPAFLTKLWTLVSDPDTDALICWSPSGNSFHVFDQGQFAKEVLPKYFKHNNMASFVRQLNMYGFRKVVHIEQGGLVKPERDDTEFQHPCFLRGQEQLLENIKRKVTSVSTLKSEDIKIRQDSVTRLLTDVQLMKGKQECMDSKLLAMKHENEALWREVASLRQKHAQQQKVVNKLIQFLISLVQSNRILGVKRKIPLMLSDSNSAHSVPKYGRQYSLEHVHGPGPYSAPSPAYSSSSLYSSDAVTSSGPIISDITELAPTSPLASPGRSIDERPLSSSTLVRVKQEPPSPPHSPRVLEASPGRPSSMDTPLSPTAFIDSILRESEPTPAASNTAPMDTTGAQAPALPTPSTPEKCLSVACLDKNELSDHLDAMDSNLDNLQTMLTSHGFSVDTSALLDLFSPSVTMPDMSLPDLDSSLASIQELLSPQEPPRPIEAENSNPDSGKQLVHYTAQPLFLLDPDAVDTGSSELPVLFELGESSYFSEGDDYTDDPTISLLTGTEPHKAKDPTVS
In short: (§1)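 HSF1+/+ or HSF1−/− MEFs in DMEM with heat-inactivated 10% FBS, nonessential amino acids, glutamine, HEPES, 37 °C, 5% CO2. 1 h pretreatment at 3 μM, then 0.5 μM paclitaxel or 20 μM cisplatin for 24 h, or 10 Gy 137Cs γ-rays (3.81 Gy/min) for 48 h. Cleaved PARP and caspase-3 immunoblotted; bands normalized to loading control, fold-change vs negative control, ≥3 independent experiments.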

Mus musculus [3] = assay: Protection against IR-induced reduction of food and water intake in ICR mouse at 5 to 10 mg/kg, ip administered once before and three times after 7 Gy irradiation measured daily for 30 days; type: functional, organism-based
In short: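 Female ICR mice (5–6 weeks, 25–30 g) given 7 Gy whole-body IR; dosed ip at 5 or 10 mg/kg once before and three times after IR, DMSO stock diluted in modified PBS. Survival days and radiation sickness signs checked twice daily; 10 mice per group.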

Mus musculus [4] = assay: Protection against IR-induced reduction in circulating WBCs in ICR mouse at 10 mg/kg, ip administered once before and three times after 4.5 Gy irradiation measured after 9 days; type: functional, organism-based
In short: (§2)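 Female ICR mice (5–6 weeks) given 4.5 Gy whole-body IR, dosed ip at 10 mg/kg once before and three times after IR; 5 per group, sacrificed day 9. BM cellularity from H&E (hematopoietic cells per 200×200 μm area); peripheral WBC, lymphocytes, neutrophils; Ki67 IHC counted in five fields per femur; relative spleen weight vs control. Means ± SD, Student's t test.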

[5] = target: T2, Heat shock factor protein 1 (Homo sapiens) (UniProt Q00613); assay: Activation of HSF1 in human L132 cells assessed as increase in HSP25 mRNA expression at 3 uM after 12 hrs by RT-PCR analysis; type: cell-based
T2 sequence (whole entry): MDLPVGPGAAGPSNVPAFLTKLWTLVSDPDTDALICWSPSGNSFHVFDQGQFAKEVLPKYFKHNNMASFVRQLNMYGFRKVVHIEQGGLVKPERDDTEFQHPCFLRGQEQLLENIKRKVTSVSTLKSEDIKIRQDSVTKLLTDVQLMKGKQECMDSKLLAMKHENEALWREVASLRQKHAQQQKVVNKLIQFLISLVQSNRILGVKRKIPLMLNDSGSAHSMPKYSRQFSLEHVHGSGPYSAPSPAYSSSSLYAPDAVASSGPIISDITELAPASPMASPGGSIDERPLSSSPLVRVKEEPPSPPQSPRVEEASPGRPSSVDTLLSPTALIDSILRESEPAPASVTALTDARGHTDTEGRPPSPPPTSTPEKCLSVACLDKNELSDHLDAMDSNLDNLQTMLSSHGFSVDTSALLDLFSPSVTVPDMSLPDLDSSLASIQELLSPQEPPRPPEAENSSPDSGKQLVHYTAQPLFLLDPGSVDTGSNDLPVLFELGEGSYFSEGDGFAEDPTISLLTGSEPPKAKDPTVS
In short: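 L132 human lung fibroblasts treated 12 h at 3 μM; hsp27 and hsp70 mRNA measured by RT-PCR under the same conditions as immunoblotting. Celastrol 1 μM positive control.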

L132 = assay: Cytoprotective activity against IR-induced caspase3 cleavage in human L-132 cells at 3 uM pretreated for 1 hr followed by 10 Gy irradiation measured after 48 hrs by immunoblotting analysis; type: functional, cell-based
In short: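 Human embryonic lung L132 cells in RPMI with 10% FBS. 1 h pretreatment at 3 μM, then 0.5 μM paclitaxel or 20 μM cisplatin for 24 h, or 10 Gy 137Cs γ-rays (3.81 Gy/min) for 48 h. Cleaved PARP and caspase-3 immunoblotted (ECL); bands normalized to loading control, fold-change vs negative control, ≥3 independent experiments.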

[6] = target: T1, Heat shock factor protein 1 (Mus musculus); assay: Activation of HSF1 in MEF assessed as protection against cisplatin-induced PARP cleavage at 3 uM pretreated for 1 hr followed by cisplatin addition measured after 24 hrs by immunoblotting analysis; type: cell-based; in short: as §1
MEF [7] = assay: Cytoprotective activity against cisplatin-induced caspase3 cleavage in HSF1 deficient MEF at 3 uM pretreated for 1 hr followed by cisplatin addition measured after 24 hrs by immunoblotting analysis; type: functional, cell-based; conditions: Mus musculus; in short: as §1
[8] = target: T1, Heat shock factor protein 1 (Mus musculus); assay: Activation of HSF1 in MEF assessed as protection against cisplatin-induced caspase3 cleavage at 3 uM pretreated for 1 hr followed by cisplatin addition measured after 24 hrs by immunoblotting analysis; type: cell-based; in short: as §1
Mus musculus [9] = assay: Protection against IR-induced reduction in circulating lymphocytes in ICR mouse at 10 mg/kg, ip administered once before and three times after 4.5 Gy irradiation measured after 9 days; type: functional, organism-based; in short: as §2
MEF [10] = assay: Cytoprotective activity against IR-induced caspase3 cleavage in HSF1 deficient MEF at 3 uM pretreated for 1 hr followed by 10 Gy irradiation measured after 48 hrs by immunoblotting analysis; type: functional, cell-based; conditions: Mus musculus; in short: as §1
Mus musculus [11] = assay: Protection against IR-induced reduction in cellular proliferation in ICR mouse at 10 mg/kg, ip administered once before and three times after 4.5 Gy irradiation measured after 9 days by Ki67 staining-based immunohistochemical analysis; type: functional, organism-based; in short: as §2
Mus musculus [12] = assay: Protection against IR-induced reduction of spleen weight in ICR mouse at 10 mg/kg, ip administered once before and three times after irradiation measured after 9 days; type: functional, organism-based; in short: as §2

## COc1cc(/C=C/CO)ccc1O [CONIFERYL ALCOHOL]
NCI-H460
  Activity: Active
Mus musculus [1]
  Activity: Non-Toxic
[2]
  Activity: Active
Mus musculus [3]
  Activity: Active
Mus musculus [4]
  Activity: Active
[5]
  Activity: Active
L132
  Activity: Active
[6]
  Activity: Active
MEF [7]
  Activity: inactive
[8]
  Activity: Active
Mus musculus [9]
  Activity: Active
MEF [10]
  Activity: inactive
Mus musculus [11]
  Activity: Active
Mus musculus [12]
  Activity: Active

## COc1cc(/C=C/C=O)ccc1O [CONIFERYL ALDEHYDE]
NCI-H460
  Activity: Active
Mus musculus [1]
  Activity: Non-Toxic
[2]
  Activity: Active
Mus musculus [3]
  Activity: Active
Mus musculus [4]
  Activity: Active
[5]
  Activity: Active
L132
  Activity: Active
[6]
  Activity: Active
MEF [7]
  Activity: inactive
[8]
  Activity: Active
Mus musculus [9]
  Activity: Active
MEF [10]
  Activity: inactive
Mus musculus [11]
  Activity: Active
Mus musculus [12]
  Activity: Active
